Experimental data taken from ChEMBL document CHEMBL5506013, “Mitochondria-Selective Dicationic Small-Molecule Ligand Targeting G-Quadruplex Structures for Human Colorectal Cancer Therapy” (J Med Chem, 2024).
The source made the active and inactive calls. The rule behind the calls is not given here.

Experiments:
Quadruplex DNA [1] = assay: Binding affinity to mito 78 G4 DNA (unknown origin) assessed as dissociation constant measured upto 450 secs by surface plasmon resonance assay; assay type: nucleic-acid assay
Quadruplex DNA [2] = assay: Binding affinity to mito 29 G4 DNA (unknown origin) assessed as dissociation constant measured upto 450 secs by surface plasmon resonance assay; assay type: nucleic-acid assay
Procedure, shortened: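 Surface plasmon resonance in buffer at 25 °C. Four G4-mtDNAs (Mito 78, Mito 55, Mito 29, Mito 0.5-16) and the hairpin HP19 served as substrates. Kd was derived from the sensorgrams.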

MDA-MB-231 = assay: Antiproliferative activity against human MDA-MB-231 cells measured after 48 hrs by MTT assay; assay type: functional, cell-based; settings: MDA-MB-231, 48 h
Procedure, shortened: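 Cells exposed to the ligands for 48 h. Viability was read by MTT, and the IC50 was derived from the response.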

HFF-1 [3] = assay: Downregulation of ND1 gene expression in human HFF-1 cells at 0 to 4 uM measured after 48 hrs by q-PCR analysis; assay type: functional, cell-based; settings: dose 0-4 µM
HCT-116 [4] = assay: Downregulation of ND4 mRNA level in human HCT-116 cells at 0 to 4 uM measured after 48 hrs by qRT-PCR analysis; assay type: functional, cell-based; settings: dose 0-4 µM
HCT-116 [5] = assay: Downregulation of ATP6 mRNA level in human HCT-116 cells at 0 to 4 uM measured after 48 hrs by qRT-PCR analysis; assay type: functional, cell-based; settings: dose 0-4 µM
HCT-116 [6] = assay: Downregulation of ATP8 mRNA level in human HCT-116 cells at 0 to 4 uM measured after 48 hrs by qRT-PCR analysis; assay type: functional, cell-based; settings: dose 0-4 µM
HFF-1 [7] = assay: Downregulation of ND2 mRNA level in human HFF-1 cells at 0 to 4 uM measured after 48 hrs by qRT-PCR analysis; assay type: functional, cell-based; settings: dose 0-4 µM
HCT-116 [8] = assay: Downregulation of ATP6 protein level in human HCT-116 cells at upto 4 uM incubated for 48 hrs by Western blot analysis; assay type: functional, cell-based
HCT-116 [9] = assay: Downregulation of mitochondrial respiratory chain complex II level in human HCT-116 cells at upto 4 uM measured after 48 hrs by Western blot analysis; assay type: functional, cell-based
HCT-116 [10] = assay: Downregulation of mitochondrial respiratory chain complex III level in human HCT-116 cells at upto 4 uM measured after 48 hrs by Western blot analysis; assay type: functional, cell-based
HCT-116 [11] = assay: Induction of DNA damage in human HCT-116 assessed as increase in gammaH2AX level at upto 4 uM incubated for 72 hrs in presence of MitoTEMPOL by Western blot analysis; assay type: functional, cell-based
Quadruplex DNA [12] = assay: Binding affinity to mito 55 G4 DNA (unknown origin) assessed as increase in fluorescence intensity by fluorescence spectrophotometric analysis; assay type: nucleic-acid assay
Procedure, shortened: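 Oligonucleotides were pre-annealed at 95 °C for 10 min, then cooled slowly. Ligand (5 uM) was mixed with 20 uM DNA in buffer. Emission was collected over 550–800 nm, and enhancement was taken at 650 nm as F/F0.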

Quadruplex DNA [13] = assay: Binding affinity to mito 78 G4 DNA (unknown origin) assessed as increase in fluorescence intensity by fluorescence spectrophotometric analysis; assay type: nucleic-acid assay
Procedure, shortened: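 Fluorescence titration in buffer. Ligand at 5 uM mixed with 20 uM pre-annealed DNA (95 °C for 10 min, slow cooling). Emission collected at 550-800 nm and monitored at 650 nm. Result reported as fold enhancement F/F0 over ligand alone.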

Quadruplex DNA [14] = assay: Binding affinity to Mito 81 G4 DNA (unknown origin) assessed as change in melting temperature at 5 uM by circular dichroism spectroscopic analysis; assay type: nucleic-acid assay
[15] = Drug localization in human HCT-116 cells by measuring red foci at 4 uM incubated for 1 hr in presence of cyclosporin A by hoechst33342 staining based analysis; assay type: ADME, cell-based; settings: hct-116, 1 h
Procedure, shortened: (§1)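 Pretreatment of live HCT116 cells: FCCP 1 uM for 20 min, cyclosporin A 1 uM for 24 h, DMOG 100 uM for 24 h, or MitoPDS at several concentrations for 3 h (applied after dye loading). Cells loaded with ligand 4 uM (excitation 488 nm) for 1 h and Hoechst33342 1 uM for 30 min. Red foci counted by confocal imaging in 100 cells. Mean ± SEM, t test.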

[16] = Drug localization in human HCT-116 cells by measuring red foci at 4 uM incubated for 1 hr in presence of DMOG by hoechst33342 staining based analysis; assay type: ADME, cell-based; settings: hct-116, 1 h; procedure, shortened: as §1
HCT-116 [17] = assay: Upregulation of p16 level in human HCT-116 cells at upto 4 uM measured after 72 hrs by Western blot analysis; assay type: functional, cell-based
Procedure, shortened: (§2)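 HCT116 cells treated with ligand at 0-4 uM for 72 h. Lysates immunoblotted for Lamin B1, p53, p21, p16, gamma-H2A.x, caspase-3 and cleaved caspase-3, with beta-actin as loading control.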

HCT-116 [18] = assay: Upregulation of cleaved caspase-3 level in human HCT-116 cells at upto 4 uM measured after 72 hrs by Western blot analysis; assay type: functional, cell-based; procedure, shortened: as §2
HFF-1 [19] = assay: Induction of morphological changes in human HFF-1 cells at 4 uM by microscopy based analysis; assay type: functional, cell-based
Procedure, shortened: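 HCT116 and HFF1 cells treated with ligand at 4 uM alongside untreated controls. Morphology examined by microscopy at 100x.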

HCT-116 [20] = assay: Inhibition of cell migration in human HCT-116 cells at upto 4 uM measured after 72 hrs by transwell assay relative to control; assay type: functional; settings: up to 4 µM
Procedure, shortened: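 Transwell migration of HCT116 cells treated for 72 h at 0, 1, 2 or 4 uM, imaged at 100x and quantified; mean ± SD.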

[21] = Toxicity in BALB/c nude mouse assessed as change in body weight at 5 mg/kg, iv administered every two days for 16 days; assay type: organism-based; settings: in vivo, 384 h, time 16 day
Procedure, shortened: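 Male Balb/c nude mice bearing HCT116 xenografts, 6 per group, given PBS or ligand 5 mg/kg intravenously every two days. Body weight tracked over 16 days.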

HCT-116 [22] = assay: Antitumor activity against human HCT-116 cells xenografted in Balb/c nude mouse model assessed as inhibition of tumor growth at 5 mg/kg, iv administered every two days for 16 days; assay type: functional, organism-based; settings: time 16.0 day
Procedure, shortened: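 Male Balb/c nude mice carrying HCT116 xenografts, 6 per group. Dosing was intravenous every two days at 5 mg/kg, with a PBS-injected control group. Body weight and tumour growth were tracked. Tumours were excised and weighed after 16 days.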

HCT-116 [23] = assay: Antitumor activity against human HCT-116 cells xenografted in Balb/c nude mouse model assessed as induction of apoptosis at 5 mg/kg, iv administered every two days for 16 days by TUNEL staining based analysis; assay type: functional, organism-based; settings: time 16.0 day
Procedure, shortened: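 Tumours came from HCT116-xenografted male Balb/c nude mice given 5 mg/kg i.v. every two days, or PBS, for 16 days. Tumour tissue sections were stained by TUNEL for apoptosis and by Ki67 immunofluorescence for proliferation, then compared with the control group.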

[24] = Drug localization in human HCT-116 cells transfected with Cy5-HP19 non G4 DNA at 4 uM incubated for 1 hr by hoechst33342 staining based analysis; assay type: ADME, cell-based; settings: hct-116, 1 h
Procedure, shortened: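 HCT116 cells transfected with Cy5-labelled DNA (excitation 635 nm) for 24 h. Ligand 4 uM added for 1 h, then Hoechst33342 1 uM for 30 min. Colocalization of ligand with Cy5 quantified by Pearson r from confocal images.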

[25] = Drug localization in human HCT-116 cells overexpressing […] by measuring red foci at 4 uM incubated for 1 hr by hoechst33342 staining based analysis; assay type: ADME, cell-based; settings: hct-116, 1 h

Compound: C(=C\c1ccc2ccccc2[n+]1CCCCCCCC[n+]1c(/C=C/c2ccc(N3CCCCC3)cc2)ccc2ccccc21)/c1ccc(N2CCCCC2)cc1.[I-].[I-]
- Kd (Quadruplex DNA [1]): 0.04 µM
- Kd (Quadruplex DNA [2]): 0.11 µM
- IC50 (MDA-MB-231): 34.6 µM
- Activity (HFF-1 [3]): inactive
- Activity (HCT-116 [4]): Active
- Activity (HCT-116 [5]): Active
- Activity (HCT-116 [6]): Active
- Activity (HFF-1 [7]): Active
- Activity (HCT-116 [8]): Active
- Activity (HCT-116 [9]): Active
- Activity (HCT-116 [10]): Active
- Activity (HCT-116 [11]): inactive
- Activity (Quadruplex DNA [12]): Active
- Activity (Quadruplex DNA [13]): Active
- ΔTm (Quadruplex DNA [14]): 3.6 °C
- Drug uptake [15]: Active
- Drug uptake [16]: Not Active
- Activity (HCT-116 [17]): Active
- Activity (HCT-116 [18]): Active
- Activity (HFF-1 [19]): Active
- inhibition (INH) (HCT-116 [20]): 40%
- Activity [21]: Non-Toxic
- Activity (HCT-116 [22]): Active
- Activity (HCT-116 [23]): Active
- Drug uptake [24]: Not Active
- Drug uptake [25]: Active
